pIC50: −log10 of the molar value. Activity calls are given as the source filed them. The calls are words filed in the database; no cut-off is given here.
Experiments:
Vaccinia virus [1] = assay: Antiviral activity against Vaccinia virus WR expressing luciferase reporter virus v3 infected in rabbit RK13 cells assessed as inhibition of early stages of VACV replication at 10 uM incubated for 30 mins prior to inoculation measured after 2 hrs by luciferase reporter gene assay relative to control; format: functional; conditions: Orthopoxvirus vaccinia, RK-13
BSC-1 [2] = assay: Cytotoxicity against african green monkey BSC1 cells infected with Vaccinia virus-WR luciferase reporter virus v3 assessed as visible cytotoxic effect at 10 uM incubated for 30 mins prior to inoculation measured after 2 hrs by phase contrast microscopic analysis; format: cell-based; conditions: chlorocebus aethiops, bsc-1, 2 h
Vaccinia virus [3] = assay: Antiviral activity against Vaccinia virus WR infected in african green monkey BSC1 cells after 4 days by plaque reduction assay; format: functional, organism-based; conditions: Orthopoxvirus vaccinia, BSC-1, 96 h
[4] = Cytotoxicity against human HFFF cells assessed as cell viability by CellTitre-Glo Luminescent Cell Viability assay; format: cell-based
[5] = Cytotoxicity against african green monkey BSC1 cells assessed as ATP levels […] by CellTitre-Glo Luminescent Cell Viability assay; format: cell-based, BSC-1; conditions: chlorocebus aethiops
BSC-1 [6] = assay: Cytotoxicity against african green monkey BSC1 cells infected with Vaccinia virus-WR after 4 days; format: cell-based; conditions: chlorocebus aethiops, bsc-1, 96 h
Measles morbillivirus [7] = assay: Antiviral activity against wild type Measles virus mWTFb infected in simian B95a cells assessed as virus-induced cytopathogenicity incubated for 30 mins prior to inoculation measured after 3 days by phase contrast microscopy; format: functional, organism-based
Measles morbillivirus [8] = assay: Ratio of ribavirin TCID50 to compound TCID50 for wild type Measles virus mWTFb; format: functional
Human alphaherpesvirus 2 [9] = assay: Antiviral activity against HSV 2 NCPV 132349 infected in human HFFF cells assessed as virus-induced cytopathogenicity incubated for 30 mins prior to inoculation measured after 3 days by phase contrast microscopy; format: functional
Procedure, shortened: (§1)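 Cells grown to 80% confluence in 96-well plates and pretreated 30 min with drug-containing medium. Infection was 100 pfu (HSV-1/2, adenovirus 5) or 100 sfu (measles) per well, then 3 days in DMEM without FBS or antibiotics with drug at 1–100 µM. CPE was scored by phase contrast against virus-only controls. TCID50 is the 50% CPE reduction, averaged over 3 experiments by Reed–Muench.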

Measles morbillivirus [10] = assay: Antiviral activity against Measles virus Edmonston infected in african green monkey BSC-1 cells assessed as virus-induced cytopathogenicity incubated for 30 mins prior to inoculation measured after 3 days by phase contrast microscopy; format: functional; procedure, shortened: as §1
Human alphaherpesvirus 1 [11] = assay: Antiviral activity against HSV 1 NCPV 17+ infected in human HFFF cells assessed as virus-induced cytopathogenicity incubated for 30 mins prior to inoculation measured after 3 days by phase contrast microscopy; format: functional; procedure, shortened: as §1
Human adenovirus 5 [12] = assay: Antiviral activity against Adenovirus type 5 ATCC VR-5 infected in human HFFF cells assessed as virus-induced cytopathogenicity incubated for 30 mins prior to inoculation measured after 3 days by phase contrast microscopy; format: functional; procedure, shortened: as §1
[13] = Selectivity index, ratio of CC50 for african green monkey BSC1 cells to IC50 for Vaccinia virus-WR; format: functional, BSC-1
Human alphaherpesvirus 2 [14] = assay: Antiviral activity against HSV 2 NCPV 132349 infected in african green monkey BSC-1 cells assessed as virus-induced cytopathogenicity incubated for 30 mins prior to inoculation measured after 3 days by phase contrast microscopy; format: functional; procedure, shortened: as §1
Measles morbillivirus [15] = assay: Antiviral activity against Measles virus Edmonston infected in simian B95a cells assessed as virus-induced cytopathogenicity incubated for 30 mins prior to inoculation measured after 3 days by phase contrast microscopy; format: functional; procedure, shortened: as §1
Human alphaherpesvirus 1 [16] = assay: Antiviral activity against HSV 1 NCPV 17+ infected in african green monkey BSC-1 cells assessed as virus-induced cytopathogenicity incubated for 30 mins prior to inoculation measured after 3 days by phase contrast microscopy; format: functional; procedure, shortened: as §1
Vaccinia virus [17] = assay: Ratio of cidofovir IC50 to compound IC50 for Vaccinia virus WR; format: functional, Orthopoxvirus vaccinia
Human adenovirus 5 [18] = assay: Antiviral activity against Adenovirus type 5 ATCC VR-5 infected in african green monkey BSC1 cells assessed as virus-induced cytopathogenicity incubated for 30 mins prior to inoculation measured after 3 days by phase contrast microscopy; format: functional, BSC-1; procedure, shortened: as §1

| Compound | inhibition at 10 µM (Vaccinia virus [1]) [%] | Activity (BSC-1 [2]) | pIC50 (Vaccinia virus [3]) | Activity (BSC-1 [6]) | further results |
| --- | --- | --- | --- | --- | --- |
| CCCCCc1ccc(-c2cc3cn([C@@H]4CC[C@H](CO)O4)c(=O)nc3o2)cc1 | 73.6 | Non-toxic |  |  |  |
| CC(C)OCCCCCCCCCc1cc2cn([C@@H]3CC[C@H](CO)O3)c(=O)nc2o1 | 79.9 | Non-toxic |  |  |  |
| CCOCCCCCCCCCc1cc2cn([C@@H]3CC[C@H](CO)O3)c(=O)nc2o1 | 79.9 | Non-toxic | 4.89 | Non-toxic | CC50 [4]: > 100 µM; CC50 at 96 h [5]: 79.4 µM |
| CCCCc1ccc(-c2cc3cn([C@@H]4CC[C@H](CO)O4)c(=O)nc3o2)cc1 | 43.7 | Non-toxic |  |  |  |
| CCCCCCCCCCCCCOCc1cc2cn([C@@H]3CC[C@H](CO)O3)c(=O)nc2o1 | 43.9 | Non-toxic | 5.47 | Non-toxic |  |
| COC[C@H]1OC(=O)c2coc3c2[C@@]1(C)C1=C(C3=O)[C@@H]2CCC(=O)[C@@]2(C)C[C@H]1OC(C)=O [WORTMANNIN] |  |  |  |  | pIC50 (Measles morbillivirus [7]): 4.12 |
| CCCCCCCCCCCCc1cc2cn([C@@H]3CC[C@H](CO)O3)c(=O)nc2o1 | 96.4 | Non-toxic |  |  |  |
| CCCCCCCCCCc1cc2cn([C@@H]3CC[C@H](CO)O3)c(=O)nc2o1 | 45.7 | Non-toxic |  |  |  |
| CC(C)(C)OCCCCCCCCCc1cc2cn([C@@H]3CC[C@H](CO)O3)c(=O)nc2o1 | 70.7 | Non-toxic |  |  |  |
| CCC(C)OCCCCCCCCCc1cc2cn([C@@H]3CC[C@H](CO)O3)c(=O)nc2o1 (some centres not stated) | 69.9 | Non-toxic |  |  |  |
| Nc1ccn(C[C@@H](CO)OCP(=O)(O)O)c(=O)n1 [CIDOFOVIR] | 94.6 |  | 4.94 |  | CC50 [4]: > 100 µM; CC50 at 96 h [5]: > 100 µM; inhibition (Measles morbillivirus [7]): inactive |
| CCCCCCCCc1cc2cn([C@@H]3CC[C@H](CO)O3)c(=O)nc2o1 | 41.9 | Non-toxic |  |  |  |
| CCCCCCc1cc2cn([C@@H]3CC[C@H](CO)O3)c(=O)nc2o1 | 70.7 | Non-toxic |  |  |  |
| CCCCCCOCCCCCCCCc1cc2cn([C@@H]3CC[C@H](CO)O3)c(=O)nc2o1 | 37.2 | Non-toxic | 5.77 | Non-toxic |  |
| COCCCCCCCCCCCCCc1cc2cn([C@@H]3CC[C@H](CO)O3)c(=O)nc2o1 | 60.5 | Non-toxic |  |  |  |
| CC(C)COCCCCCCCCCc1cc2cn([C@@H]3CC[C@H](CO)O3)c(=O)nc2o1 | 64.3 | Non-toxic |  |  |  |
| NC(=O)c1ncn([C@@H]2O[C@H](CO)[C@@H](O)[C@H]2O)n1 [RIBAVIRIN] |  |  |  |  | pIC50 (Measles morbillivirus [7]): 2.94 |
| CCCCCOCCCCCCCCCc1cc2cn([C@@H]3CC[C@H](CO)O3)c(=O)nc2o1 | 27.7 | Non-toxic | 6.72 | Non-toxic | Ratio (Measles morbillivirus [8]): 150; TCID50 (Human alphaherpesvirus 2 [9]): >50 µM; CC50 [4]: > 100 µM; TCID50 (Measles morbillivirus [10]): >50 µM; TCID50 (Human alphaherpesvirus 1 [11]): >50 µM; CC50 at 96 h [5]: > 100 µM; TCID50 (Human adenovirus 5 [12]): >50 µM; Ratio CC50/IC50 [13]: >500; TCID50 (Human alphaherpesvirus 2 [14]): >50 µM; TCID50 (Measles morbillivirus [15]): >50 µM; TCID50 (Human alphaherpesvirus 1 [16]): >50 µM; Ratio IC50 (Vaccinia virus [17]): 60; TCID50 (Human adenovirus 5 [18]): >50 µM |
| CCCCCCOCCCCCCCCCc1cc2cn([C@@H]3CC[C@H](CO)O3)c(=O)nc2o1 | 35.7 | Non-toxic | 6.72 | Non-toxic | CC50 [4]: > 100 µM; CC50 at 96 h [5]: 74.1 µM; Ratio IC50 (Vaccinia virus [17]): 60 |
| CCCOCCCCCCCCCc1cc2cn([C@@H]3CC[C@H](CO)O3)c(=O)nc2o1 | 46.8 | Non-toxic | 5.72 | Non-toxic | CC50 [4]: > 100 µM; CC50 at 96 h [5]: 89.1 µM |
| CCCCCCCCCCOCCCCc1cc2cn([C@@H]3CC[C@H](CO)O3)c(=O)nc2o1 | 26.1 | Non-toxic | 5.66 | Non-toxic |  |
| CCCCCCCCCc1cc2cn([C@@H]3CC[C@H](CO)O3)c(=O)nc2o1 | 38.1 | Non-toxic |  |  |  |
| CCCCCCCc1cc2cn([C@@H]3CC[C@H](CO)O3)c(=O)nc2o1 | 43.2 | Non-toxic |  |  |  |
| CCCCOCCCCCCCCCc1cc2cn([C@@H]3CC[C@H](CO)O3)c(=O)nc2o1 | 27.5 | Non-toxic | 5.74 | Non-toxic | CC50 [4]: > 100 µM; CC50 at 96 h [5]: > 100 µM |

Reference: ChEMBL document CHEMBL2321734, “Novel antiviral activity of l-dideoxy bicyclic nucleoside analogues versus vaccinia and measles viruses in vitro” (J Med Chem, 2013)
